Source: ChEMBL document CHEMBL1145066, “Novel pyrone side tetracyclic psoralen derivatives: synthesis and photobiological evaluation” (J Med Chem, 2003)
pIC50: −log10 of the molar value. Calls of active or inactive are those of the source. No cut-off for these calls is given here.

Assays:
HeLa [1] = assay: Antiproliferative activity against HeLa (human cervix adenocarcinoma cells) in dark condition; assay type: functional, cell-based
In short: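 Dark control on HeLa (F-12, 10% FCS, 37 °C, 5% CO2). 10^5 cells/well were seeded and, after 24 h, given phenol-red-free DMEM with various agent concentrations. No irradiation was applied, and compound was not washed out; cells were kept 24 h in complete F-12 with compound. Viability was by trypan blue; IC50 is the 50% drop in cell number relative to control cultures.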

HeLa [2] = assay: Antiproliferative activity against HeLa (human cervix adenocarcinoma cells) after exposure to UV light; assay type: functional, cell-based
In short: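 HeLa cells grown in F-12 with 10% heat-inactivated FCS at 37 °C, 5% CO2. 10^5 cells/well were incubated 24 h, switched to phenol-red-free DMEM, and given various agent concentrations. After 1 h they were irradiated with UVA at 0.793 J cm^-2 (365 nm lamps). Drug medium was then removed, and cells were kept 24 h in complete F-12. Trypan blue counts gave IC50 versus control.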

HL-60 [3] = assay: Antiproliferative activity against HL-60 (human promyelocytic leukemic cells) after exposure to UV light; assay type: functional, cell-based
In short: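 HL-60 cells grown in RPMI 1640 with 15% heat-inactivated FCS at 37 °C, 5% CO2. 10^5 cells/well were incubated 24 h, then test agent was added at various concentrations in complete medium. After 1 h in the dark, cells received a UVA dose of 0.793 J cm^-2 (lamps emitting >90% at 365 nm) and were incubated 24 h more. Viability was read by trypan blue; IC50 is the 50% reduction in cell number versus control cultures.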

Cavia porcellus = organism: Cavia porcellus; assay: Skin Phototoxicity was tested on depilated Guinea Pigs (outbred Dunkin - Hartley strain) and erythema intensity was measured; Absent; assay type: functional, organism-based
HL-60 [4] = assay: Antiproliferative activity against HL-60 (human promyelocytic leukemic cells) in dark condition; assay type: functional, cell-based

SMILES	pIC50 (HeLa [1])	pIC50 (HeLa [2])	pIC50 (HL-60 [3])	Erythema intensity (Cavia porcellus)	pIC50 (HL-60 [4])
Cc1coc2c(OCCCN(C)C)c3oc(=O)c4c(c3cc12)CCCC4	< 4.70	6.17	6.02	inactive	4.80
Cc1coc2c(O)c3oc(=O)c4c(c3cc12)CCCC4	< 4.70	4.76	4.77	inactive	< 4.70
COc1c2occ(C)c2cc2c3c(c(=O)oc12)CCCC3	< 4.70	4.80	4.89	inactive	< 4.70
Cc1coc2c(O)c3oc(=O)c4ccccc4c3cc12	< 4.70	< 4.70	< 4.70	inactive	< 4.70
COc1c2occ(C)c2cc2c1oc(=O)c1ccccc12	< 4.70	< 4.70	4.93	inactive	< 4.70
Cc1coc2c(OCCCN(C)C)c3oc(=O)c4ccccc4c3cc12	< 4.70	6.19	6.17	inactive	5.00
COc1c2occc2cc2ccc(=O)oc12 [METHOXSALEN]	< 4.70				< 4.70
